For nine compounds, Activity, IC50 and survival results are on record in ChEMBL document CHEMBL3259545, “Novel pyrrolobenzoxaboroles: design, synthesis, and biological evaluation against Trypanosoma brucei” (Eur J Med Chem, 2014).

In experiment [1] the test system is Trypanosoma brucei brucei. Kind of experiment: Trypanocidal activity against bloodstream stage of Trypanosoma brucei brucei infected in acute BALB/c mouse assessed as clearance of blood parasite on day 30 at 50 mg/kg, ip bid administered for 5 days initiated 24 hrs post infection. The experiment is classed as functional. The note with it: route intraperitoneal. The procedure, abridged:
(§1)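 Female BALB/c mice infected i.p. with 600 T. b. brucei 221 parasites. Starting 24 h after infection, compounds were given i.p. at 50 mg/kg twice daily for 5 days, in 5% ethanol/45% water/50% PEG400. Untreated mice served as controls. Parasitemia was checked by trypan-blue-stained tail-vein blood smears every other day for ten days, then weekly, with survival followed to day 30.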

The test system of experiment [2] is Trypanosoma brucei brucei. The experiment in a line: Antitrypanosomal activity against Trypanosoma brucei brucei 427 after 72 hrs by alamar blue assay. The experiment is classed as functional, organism-based. The note with it: Trypanosoma brucei, 427, 72 h. The method, boiled down: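 Bloodstream T. b. brucei 427 kept in log phase in HMI-9 with 10% FBS, 10% Serum Plus and penicillin/streptomycin, subcultured every 2–3 days. Final density 1.0 × 10⁵/mL with 0.4% DMSO, exposed to serially diluted compounds for 72 h at 37 °C, 5% CO₂. Resazurin added for another 2–4 h, fluorescence read at ex 544/em 590 nm. IC50 from sigmoidal fits of triplicate points.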

The subject of experiment [3] is Trypanosoma brucei brucei. The experiment in a line: Trypanocidal activity against bloodstream stage of Trypanosoma brucei brucei infected in acute BALB/c mouse assessed as animal survival rate at 50 mg/kg, ip bid administered for 5 days initiated 24 hrs post infection. The note with it: route intraperitoneal. The experiment is classed as functional. The procedure, abridged: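 Female BALB/c mice infected i.p. with 600 T. b. brucei 221 bloodstream parasites; from 24 h post-infection, dosed 50 mg/kg i.p. twice daily for 5 days in 5% ethanol/45% sterile deionized water/50% PEG400. Parasitaemia was checked on trypan-blue-stained tail-vein blood smears every other day for 10 days, then weekly; survival was followed to day 30.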

Experiment [4] concerns L929. Kind of experiment: Cytotoxicity against mouse L929 cells assessed as cell viability after 72 hrs by alamar blue assay. The experiment is classed as cell-based. The note with it: L929, 72 h. The method, boiled down:
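L929 mouse fibroblasts grown in DMEM with 10% FBS and 1% penicillin/streptomycin, kept sub-confluent. Seeded from a 1 × 10⁴/mL suspension, attached overnight, then medium renewed and DMSO-diluted compounds added. Incubated 72 h at 37 °C, 5% CO₂. Resazurin added for another 3–4 h, fluorescence read at ex 544/em 590 nm.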
(In general: Resazurin is reduced to fluorescent resorufin, in cell work by metabolically active cells.)

Experiment [5] relates to Trypanosoma brucei brucei. Kind of experiment: Trypanocidal activity against bloodstream stage of Trypanosoma brucei brucei infected in acute BALB/c mouse assessed as extension of animal survival at 50 mg/kg, ip bid administered for 5 days initiated 24 hrs post infection. The experiment is classed as functional, organism-based. The arrangement: dose 50 mg/kg. The method, boiled down: as §1

The IC50 is the concentration that inhibits the measured activity by half.

Values after ≈ are worked out from the molar mass of the structure shown. Active and inactive are the calls of the source. The calls are words filed in the database; no cut-off is given here. Where only a bound is given, the exact number is not on record here.

As to `Nc1ccc(C(=O)c2ccn(-c3ccc4c(c3)B(O)OC4)c2)cc1`, the Activity in experiment [1] stood at 100%. Further, the IC50 in experiment [2] was 0.03 µg/mL (≈ 0.0943 µM); in experiment [4] it was 3.9 µg/mL (≈ 12.3 µM). Besides, the survival at 50 mg/kg in experiment [3] worked out at 100%.

Regarding `CCc1ccc(C(=O)c2ccn(-c3ccc4c(c3)B(O)OC4)c2)cc1`, the outcome in experiment [5] was Active. Besides, the IC50 in experiment [2] is 0.07 µg/mL (≈ 0.211 µM); in experiment [4], greater than 10 µg/mL.

For the compound `Cc1ccc(C(=O)c2ccn(-c3ccc4c(c3)B(O)OC4)c2)s1`, the Activity in experiment [1] stood at 100%. In addition, the IC50 in experiment [2] was 0.07 µg/mL (≈ 0.217 µM); in experiment [4], greater than 10 µg/mL. Further, the survival at 50 mg/kg in experiment [3] turned out to be 100%.

Consider `O=C(c1ccccc1)c1ccn(-c2ccc3c(c2)B(O)OC3)c1`, for which, in experiment [1], the Activity is listed as 100%. Besides, the IC50 in experiment [2] was 0.09 µg/mL (≈ 0.297 µM); in experiment [4], greater than 10 µg/mL. For the same compound, the survival at 50 mg/kg in experiment [3] was determined as 100%.

For the compound `O=C(c1ccc(O)cc1)c1ccn(-c2ccc3c(c2)B(O)OC3)c1`, the result in experiment [5] was Active. Moreover, the half-inhibitory concentration (IC50) in experiment [2] was 0.06 µg/mL (≈ 0.188 µM); in experiment [4], greater than 10 µg/mL.

Turning to `OB1OCc2ccc(-n3cc(Sc4ccc(Cl)cc4)c4ccccc43)cc21`, the results for the IC50 in experiment [2] and in experiment [4] were greater than 5 µg/mL and greater than 10 µg/mL, respectively.

As to `Cc1ccccc1C(=O)c1ccn(-c2ccc3c(c2)B(O)OC3)c1`, the IC50 was 0.56 µg/mL (≈ 1.77 µM) in experiment [2] and greater than 10 µg/mL in experiment [4].

In the case of `O=C(c1ccc(F)cc1)c1cccn1-c1ccc2c(c1)B(O)OC2`, the figures for the IC50 in experiment [2] and in experiment [4] were 0.4 µg/mL (≈ 1.25 µM) and greater than 10 µg/mL, respectively.

As for `Cc1ccsc1C(=O)c1ccn(-c2ccc3c(c2)B(O)OC3)c1`, the figures for the IC50 in experiment [2] and in experiment [4] were 0.11 µg/mL (≈ 0.34 µM) and greater than 10 µg/mL, respectively.
